In ChEMBL document CHEMBL3632601, “Actinoramide A Identified as a Potent Antimalarial from Titration-Based Screening of Marine Natural Product Extracts” (J Nat Prod, 2015):
The source made the active and inactive calls. The rule behind the calls is not given here.

What was measured:
[1] = test system: Plasmodium falciparum; assay: Inhibition of aspartyl protease activity of plasmepsin in Plasmodium falciparum extracts using EDANSCOCH2CH2CO-ALERMFLSFP-Dap(DABCYL)OH as substrate after 15 mins by fluorescence assay
Summary of the method: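 Saponin-treated, RBC-depleted P. falciparum extract (plasmepsin pellet, 0.16% final) in 100 mM sodium acetate pH 5.0, 20% glycerol. Compound pin-transferred, then 15 min preincubation with enzyme. EDANS-DABCYL Plasmepsin II substrate added at 5 or 10 μM final, under KM conditions. Fluorescence (ex 336/em 490 nm) read over 3 h. EC50 calculated from plotted data.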

[2] = test system: HEK293; assay: Cytotoxicity against human HEK293 cells after 72 hrs by CellTiter-Glo assay; settings: hek293, 72 h
[3] = test system: Plasmodium falciparum; assay: Antiplasmodial activity against Plasmodium falciparum 7G8 after 72 hrs by SYBR green DNA-staining parasite viability assay; format: functional, organism-based
Summary of the method: (§1)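 Intra-erythrocytic P. falciparum growth in 1536-well format. Infected RBCs at 0.3% parasitemia and 2.5% hematocrit (final) were exposed to compound at 37 °C, 5% CO2, for 72 h. Lysis buffer was added (Tris-HCl, EDTA, saponin, Triton X-100, SYBR Green I), followed by overnight incubation in the dark at 22–24 °C. Fluorescence read at 485/535 nm. Artemisinin and mefloquine served as positive controls, DMSO as negative. EC50 from curve fits, duplicate titrations.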

[4] = test system: Jurkat; assay: Cytotoxicity against human Jurkat cells after 72 hrs by SYBR Green viability assay; format: cell-based
[5] = test system: Plasmodium falciparum; assay: Antiplasmodial activity against Plasmodium falciparum HB3 after 72 hrs by SYBR green DNA-staining parasite viability assay; format: functional, organism-based; summary of the method: as §1
[6] = test system: Plasmodium falciparum; assay: Antiplasmodial activity against Plasmodium falciparum cp250 after 72 hrs by SYBR green DNA-staining parasite viability assay; format: functional, organism-based; summary of the method: as §1
[7] = test system: Plasmodium falciparum; assay: Antiplasmodial activity against Plasmodium falciparum GB4 after 72 hrs by SYBR green DNA-staining parasite viability assay; format: functional, organism-based; summary of the method: as §1
[8] = test system: HepG2; assay: Cytotoxicity against human HepG2 cells after 72 hrs by CellTiter-Glo assay; settings: hepg2, 72 h
[9] = test system: Plasmodium falciparum; assay: Antiplasmodial activity against Plasmodium falciparum Dd2 after 72 hrs by SYBR green DNA-staining parasite viability assay; format: functional, organism-based; summary of the method: as §1

inhibition [1] | SMILES | Activity [2] | EC50 ([3]; 7G8, 72 h) | EC50 [4] | EC50 ([5]; HB3, 72 h) | EC50 ([6]; cp250, 72 h) | EC50 ([7]; GB4, 72 h) | Activity [8] | EC50 ([9]; Dd2, 72 h) | Activity [3] | Activity [5] | Activity [6] | Activity [7] | Activity [9]
inactive | COCC(=O)N[C@@H](C(=O)N1NCCC[C@H]1C(=O)N[C@@H](Cc1ccccc1)[C@@H](O)[C@H](C)C(=O)N[C@H]1CCN(C(N)=O)C1=O)[C@H](O)C(C)C | Non-toxic | 200 nM | 90000 nM | 200 nM | 200 nM | 200 nM | Non-toxic | 200 nM |  |  |  |  | 
 | COCC(=O)N[C@@H](C(=O)N1N=CCC[C@H]1C(=O)N[C@@H](Cc1ccccc1)[C@@H](O)[C@H](C)C(=O)N[C@H]1CCN(C(N)=O)C1=O)[C@H](O)C(C)C | Non-toxic |  |  |  |  |  | Non-toxic |  | Active | Active | Active | Active | Active
 | COCC(=O)N[C@@H](C(=O)N1NCCC[C@H]1C(=O)N[C@@H](Cc1ccccc1)[C@@H](O)[C@H](C)C(=O)NC1CNC(=O)NC1=O)[C@H](O)C(C)C (some centres not stated) | Non-toxic |  |  |  |  |  | Non-toxic |  | inactive | inactive | inactive | inactive | inactive
 | COCC(=O)N[C@@H](C(=O)N1NCCC[C@H]1C(=O)N[C@@H](Cc1ccccc1)[C@@H](O)[C@H](C)C(=O)N[C@H]1CCNC1=O)[C@H](O)C(C)C | Non-toxic |  |  |  |  |  | Non-toxic |  | Active | Active | Active | Active | Active
 | COCC(=O)N[C@@H](C(=O)N1NCCC[C@H]1C(=O)N[C@@H](Cc1ccccc1)[C@@H](O)[C@H](C)C(=O)N[C@@H]1CCN(C(N)=O)C1=O)[C@H](O)C(C)C | Non-toxic |  |  |  |  |  | Non-toxic |  | Active | Active | Active | Active | Active
 | COCC(=O)N[C@@H](C(=O)N1NCCC[C@H]1C(=O)N[C@@H](Cc1ccccc1)[C@@H](O)[C@H](C)C(=O)N[C@H]1CCC(=O)NC1=O)[C@H](O)C(C)C | Non-toxic |  | 30000 nM |  |  |  | Non-toxic |  |  |  |  |  | 
 | COCC(=O)N[C@@H](C(=O)N1NCCC[C@H]1C(=O)N[C@@H](Cc1ccccc1)[C@@H](O)[C@H](C)C(=O)N[C@H]1CCN(C(C)=O)C1=O)[C@H](O)C(C)C | Non-toxic |  |  |  |  |  | Non-toxic |  | Active | Active | Active | Active | Active
